The values that follow come from ChEMBL document CHEMBL1149914 (J Med Chem, 2008).

The target in test [1] is Sodium-dependent serotonin transporter (Homo sapiens, UniProt P31645). The experiment in a line: Displacement of [125I]RTI55 from SERT. The method in brief: (§1)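 [125I]RTI-55 at 0.01 nM (s.a. 2200 Ci/mmol) competitive binding. Drugs and blocker in 55.2 mM sodium phosphate pH 7.4 with 1 mg/mL BSA. Radioligand in the same buffer with chymostatin 25 μg/mL, leupeptin 25 μg/mL, EDTA 100 μM and EGTA 100 μM. Triplicate incubation for 18–24 h at 4 °C (equilibrium), 1 mL final volume. Ki derived.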
For orientation: In a radioligand displacement assay an active substance lowers the binding of a labelled ligand.

Test [2] is described as follows: Ratio of Ki for SERT to Ki for DAT. The method in brief: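 SERT Ki divided by DAT Ki. Both come from [125I]RTI-55 (0.01 nM) binding in pH 7.4 sodium phosphate/BSA buffer with protease inhibitors, run in triplicate for 18–24 h at 4 °C.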
Test [3] deals with Sodium-dependent dopamine transporter (Homo sapiens, UniProt Q01959). The experiment in a line: Displacement of [125I]RTI55 from DAT. The method in brief: as §1
Sequence of Sodium-dependent dopamine transporter (Q01959 whole entry): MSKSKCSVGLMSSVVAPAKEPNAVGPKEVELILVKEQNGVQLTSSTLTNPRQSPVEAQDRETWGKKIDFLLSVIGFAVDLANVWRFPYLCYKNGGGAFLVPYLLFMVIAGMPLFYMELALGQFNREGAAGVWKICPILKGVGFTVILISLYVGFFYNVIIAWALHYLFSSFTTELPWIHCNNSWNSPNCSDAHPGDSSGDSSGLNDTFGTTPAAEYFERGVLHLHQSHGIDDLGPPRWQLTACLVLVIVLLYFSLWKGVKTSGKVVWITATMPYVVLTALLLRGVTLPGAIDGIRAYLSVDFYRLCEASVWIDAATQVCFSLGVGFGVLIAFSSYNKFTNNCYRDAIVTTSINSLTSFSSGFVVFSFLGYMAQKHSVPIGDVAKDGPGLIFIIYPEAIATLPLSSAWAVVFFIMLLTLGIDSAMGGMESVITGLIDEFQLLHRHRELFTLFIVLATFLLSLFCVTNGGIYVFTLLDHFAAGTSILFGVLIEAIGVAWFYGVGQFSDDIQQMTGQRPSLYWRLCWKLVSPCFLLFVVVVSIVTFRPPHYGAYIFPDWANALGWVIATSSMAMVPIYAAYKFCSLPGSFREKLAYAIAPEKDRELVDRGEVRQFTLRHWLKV

Sequence of Sodium-dependent serotonin transporter (P31645 whole entry): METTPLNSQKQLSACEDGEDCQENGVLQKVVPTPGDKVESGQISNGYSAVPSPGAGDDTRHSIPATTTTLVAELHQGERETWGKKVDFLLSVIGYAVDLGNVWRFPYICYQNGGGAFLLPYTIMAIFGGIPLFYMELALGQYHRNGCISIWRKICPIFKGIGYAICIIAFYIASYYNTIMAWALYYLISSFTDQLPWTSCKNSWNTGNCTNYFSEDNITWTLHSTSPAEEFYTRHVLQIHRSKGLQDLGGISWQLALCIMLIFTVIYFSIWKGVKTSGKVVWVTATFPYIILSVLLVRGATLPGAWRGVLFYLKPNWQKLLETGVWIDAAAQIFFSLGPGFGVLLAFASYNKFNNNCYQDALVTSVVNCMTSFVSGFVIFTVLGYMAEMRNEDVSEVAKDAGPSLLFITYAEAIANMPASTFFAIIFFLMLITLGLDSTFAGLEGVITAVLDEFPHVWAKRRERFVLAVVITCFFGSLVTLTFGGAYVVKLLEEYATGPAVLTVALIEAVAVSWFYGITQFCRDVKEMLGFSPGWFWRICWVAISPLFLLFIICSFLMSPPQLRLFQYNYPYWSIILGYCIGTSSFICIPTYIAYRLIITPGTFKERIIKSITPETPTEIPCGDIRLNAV

By Ki is commonly meant a dissociation constant, usually derived from enzyme kinetics or from competition with a known ligand. Higher therefore signals a looser hold on the target. `C=C(Cc1ccccc1)CN1CCN(CCOC(c2ccc(F)cc2)c2ccc(F)cc2)CC1` returned a Ki in test [1] of 430 nM. Moreover, the Ratio Ki in test [2] is 4.

With `C=C(Cc1ccccc1)CN1CCN(CCOC(c2ccccc2)c2ccccc2)CC1`, the affinity in test [1] corresponds to a Ki of 3300 nM. Further, the Ratio Ki in test [2] is 8.

Regarding `CC(Cc1ccccc1)CN1CCN(CCOC(c2ccc(F)cc2)c2ccc(F)cc2)CC1` (single isomer, unassigned; (-)) [listing 1 of 2 here], in test [2], the Ratio Ki is 11.

In test [1], `Fc1ccc(C(OCCN2CCN(C[C@@H](F)Cc3ccccc3)CC2)c2ccc(F)cc2)cc1` gave an inhibition constant (Ki) of 290 nM. The Ratio Ki in test [2] is 109.

Turning to `O=C(Cc1ccccc1)CN1CCN(CCOC(c2ccc(F)cc2)c2ccc(F)cc2)CC1`, the Ki in test [1] was 250 nM. Moreover, in test [2], the Ratio Ki was determined as 38.

As to `O[C@@H](Cc1ccccc1)CN1CCN(CCOC(c2ccc(F)cc2)c2ccc(F)cc2)CC1`, the values for the Ki in test [3] and in test [1] were 0.75 nM and 230 nM, respectively. Besides, in test [2], the Ratio Ki was determined as 307.

`FC[C@H](Cc1ccccc1)N1CCN(CCOC(c2ccc(F)cc2)c2ccc(F)cc2)CC1`: in test [1], the affinity corresponds to a Ki of 110 nM. Further, the Ratio Ki in test [2] is 0.8.

Consider `O[C@@H](Cc1ccccc1)CN1CCN(CCOC(c2ccccc2)c2ccccc2)CC1`, for which the Ki was found to be 2.3 nM in test [3] and 2200 nM in test [1]. For the same molecule, the Ratio Ki in test [2] was found to be 957.

In the case of `CC(O)(Cc1ccccc1)CN1CCN(CCOC(c2ccc(F)cc2)c2ccc(F)cc2)CC1` (centres undefined), in test [1], the inhibitory constant (Ki) is 310 nM. Also, the Ratio Ki in test [2] was 6.

Regarding `O[C@H](Cc1ccccc1)CN1CCN(CCOC(c2ccccc2)c2ccccc2)CC1`, the inhibition constant Ki in test [3] came out at 25 nM; in test [1] it was 1800 nM. Further, in test [2], the Ratio Ki stood at 72.

Regarding `CC(O)(CCN1CCN(CCOC(c2ccc(F)cc2)c2ccc(F)cc2)CC1)c1ccccc1` (centres undefined), the inhibitory constant (Ki) in test [1] came out at 150 nM. Moreover, in test [2], the Ratio Ki was found to be 39.

As to `C=C(CCN1CCN(CCOC(c2ccc(F)cc2)c2ccc(F)cc2)CC1)c1ccccc1`, the Ki in test [1] is 190 nM. Moreover, the Ratio Ki in test [2] worked out at 11.

On to `N[C@H](Cc1ccccc1)CN1CCN(CCOC(c2ccc(F)cc2)c2ccc(F)cc2)CC1`, for which the affinity in test [1] corresponds to a Ki of 22 nM. Also, the Ratio Ki in test [2] stood at 1.

Molecule `FC[C@@H](Cc1ccccc1)N1CCN(CCOC(c2ccc(F)cc2)c2ccc(F)cc2)CC1` registered a Ki in test [1] of 190 nM. In test [2], the Ratio Ki was 2.

For the molecule `N[C@@H](Cc1ccccc1)CN1CCN(CCOC(c2ccc(F)cc2)c2ccc(F)cc2)CC1`, in test [1], affinity was put at a Ki of 88 nM. For the same molecule, the Ratio Ki in test [2] was 2.

For `O=C(CN1CCN(CCOC(c2ccc(F)cc2)c2ccc(F)cc2)CC1)c1ccccc1`, the inhibition constant (Ki) in test [1] came out at 88 nM. For the same molecule, the Ratio Ki in test [2] was 2.

`O=C(CN1CCN(CCOC(c2ccccc2)c2ccccc2)CC1)c1ccccc1` displayed a Ki in test [1] of 1400 nM. In test [2], the Ratio Ki turned out to be 3.

As for `Fc1ccc(C(OCCN2CCN(C[C@H](F)Cc3ccccc3)CC2)c2ccc(F)cc2)cc1`, the affinity in test [1], expressed as Ki, was 540 nM. In addition, the Ratio Ki in test [2] was 25.

On to `CO[C@@H](Cc1ccccc1)CN1CCN(CCOC(c2ccc(F)cc2)c2ccc(F)cc2)CC1`, for which the affinity in test [1], expressed as Ki, was 220 nM. Further, in test [2], the Ratio Ki worked out at 8.

Molecule `CO[C@H](Cc1ccccc1)CN1CCN(CCOC(c2ccc(F)cc2)c2ccc(F)cc2)CC1` displayed an inhibition constant Ki in test [1] of 250 nM. Further, in test [2], the Ratio Ki turned out to be 9.

In turn, `CC(Cc1ccccc1)CN1CCN(CCOC(c2ccc(F)cc2)c2ccc(F)cc2)CC1` (single isomer, unassigned; (-)) [listing 2 of 2 here] returned an inhibitory constant (Ki) in test [1] of 190 nM.

Molecule `C=C(CCN1CCN(CCOC(c2ccccc2)c2ccccc2)CC1)c1ccccc1` registered a Ki in test [1] of 1800 nM. Further, the Ratio Ki in test [2] turned out to be 59.

With `CC(Cc1ccccc1)CN1CCN(CCOC(c2ccc(F)cc2)c2ccc(F)cc2)CC1` (stereo in doubt; (+)-7) [listing 1 of 2 here], the Ratio Ki in test [2] came to 7.

For `O=C(Cc1ccccc1)CN1CCN(CCOC(c2ccccc2)c2ccccc2)CC1`, the affinity in test [1], expressed as Ki, was 2500 nM. The Ratio Ki in test [2] is 250.

Regarding `O[C@H](Cc1ccccc1)CN1CCN(CCOC(c2ccc(F)cc2)c2ccc(F)cc2)CC1`, the inhibition constant Ki in test [3] was found to be 12 nM; in test [1] it was 160 nM. In test [2], the Ratio Ki is 13.

On to `CC(O)(Cc1ccccc1)CN1CCN(CCOC(c2ccccc2)c2ccccc2)CC1` (centres undefined), for which, in test [1], the inhibitory constant (Ki) is 2000 nM. Further, the Ratio Ki in test [2] came out at 14.

In turn, `CC(Cc1ccccc1)CN1CCN(CCOC(c2ccc(F)cc2)c2ccc(F)cc2)CC1` (stereo in doubt; (+)-7) [listing 2 of 2 here] registered a Ki in test [1] of 120 nM.

Consider `Fc1ccc(C(OCCN2CCN(CCc3ccccc3)CC2)c2ccc(F)cc2)cc1`, for which the values for the Ki in test [3] and in test [1] were 8 nM and 36 nM, respectively. For the same molecule, in test [2], the Ratio Ki was 5.

In test [1], `CC(O)(CCN1CCN(CCOC(c2ccccc2)c2ccccc2)CC1)c1ccccc1` (centres undefined) showed a Ki of 1800 nM. Besides, in test [2], the Ratio Ki came to 254.
